The target of test [1] is Human immunodeficiency virus type 1 reverse transcriptase (Human immunodeficiency virus 1) (UniProt Q72547). Description: Ratio of Kpol to Kd for wild type HIV1 LAI reverse transcriptase. In outline:
(§1)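 Pre-steady-state rapid quench: 400 nM active-site RT and 40 nM ³²P-P20/T57 DNA T/P were preincubated in 50 mM Tris-HCl pH 7.5, 50 mM KCl, then mixed with nucleotide in the same buffer containing 20 mM MgCl₂. Quenched with 0.3 M EDTA from 10 ms to 30 min, run on urea-PAGE. kobs came from single-exponential fits; kpol and Kd came from a hyperbolic fit versus nucleotide concentration.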

Test [2] relates to Human immunodeficiency virus type 1 reverse transcriptase (Human immunodeficiency virus 1), Q72547 [M41L,L210W,T215Y,M184V]. Briefly: Ratio of Kpol to Kd for HIV1 LAI reverse transcriptase M41L/L210W/T215Y/M184V mutant. In outline:
as §1

Test [3] concerns the target Human immunodeficiency virus type 1 reverse transcriptase (Human immunodeficiency virus 1, UniProt Q72547). Briefly: Binding affinity to wild type HIV1 LAI reverse transcriptase. A digest of the protocol: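 Bacterially expressed, purified RT, corrected for active-site concentration, preincubated at 400 nM with 40 nM 5′-³²P-labelled 20-nt DNA primer annealed to a 57-nt DNA template in 50 mM Tris-HCl pH 7.5, 50 mM KCl. It was then rapid-quench mixed 1:1 with nucleotide in the same buffer plus 20 mM MgCl₂. EDTA quench at 10 ms–30 min; urea-PAGE. k_obs fitted single-exponential; K_d from hyperbolic k_obs-versus-concentration fit.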

Test [4] relates to Human immunodeficiency virus type 1 reverse transcriptase (Human immunodeficiency virus 1), Q72547 [M184V]. Briefly: Ratio of Kpol to Kd for HIV1 LAI reverse transcriptase M184V mutant. In outline: as §1
Test [5] addresses Human immunodeficiency virus type 1 reverse transcriptase (Human immunodeficiency virus 1, UniProt Q72547, M184V). Briefly: Binding affinity to HIV1 LAI reverse transcriptase M184V mutant.
The subject of test [6] is Human immunodeficiency virus type 1 reverse transcriptase (Human immunodeficiency virus 1), Q72547 [M41L,L210W,T215Y]. Description: Ratio of Kpol to Kd for HIV1 LAI reverse transcriptase M41L/L210W/T215Y mutant. A digest of the protocol:
as §1

Test [7] is described as follows: Binding affinity to HIV1 LAI reverse transcriptase M41L/L210W/T215Y/M184V/G333D mutant. Set-up: species or system Human immunodeficiency virus 1.
For test [8], the target named is Human immunodeficiency virus type 1 reverse transcriptase (Human immunodeficiency virus 1, UniProt Q72547, L210W/M184V/M41L/T215Y). Briefly: Binding affinity to HIV1 LAI reverse transcriptase M41L/L210W/T215Y/M184V mutant.
The subject of test [9] is Human immunodeficiency virus 1. Description: Ratio of Kpol to Kd for HIV1 LAI reverse transcriptase M41L/L210W/T215Y/M184V/G333D mutant. A digest of the protocol:
as §1

In test [10] the target is Human immunodeficiency virus type 1 reverse transcriptase (Human immunodeficiency virus 1, UniProt Q72547, L210W/M41L/T215Y). Briefly: Binding affinity to HIV1 LAI reverse transcriptase M41L/L210W/T215Y mutant.
Test [11] has as its system Human immunodeficiency virus 1. Description: Binding affinity to HIV1 LAI reverse transcriptase M41L/L210W/T215Y/M184V/G333D mutant relative to wild type.
Test [12] has as its system Human immunodeficiency virus type 1 reverse transcriptase (Human immunodeficiency virus 1), Q72547 [M41L,L210W,T215Y,M184V]. Briefly: Binding affinity to HIV1 LAI reverse transcriptase M41L/L210W/T215Y/M184V mutant relative to wild type.
Test [13] has as its system Human immunodeficiency virus type 1 reverse transcriptase (Human immunodeficiency virus 1), Q72547 [M41L,L210W,T215Y]. Description: Binding affinity to HIV1 LAI reverse transcriptase M41L/L210W/T215Y mutant relative to wild type.
For test [14], the system named is Human immunodeficiency virus type 1 reverse transcriptase (Human immunodeficiency virus 1), Q72547 [M184V]. Description: Resistance (selectivity ratio) of HIV1 LAI reverse transcriptase M184V mutant relative to wild type.

pKd: −log10 of the molar value.

What is called pKd is the negative decadic logarithm of the Kd, by convention in mol/L. The low end stands for a large Kd, the high end for a small Kd. On to `Nc1ccn([C@H]2C[C@H](O)[C@@H](COP(=O)(O)OP(=O)(O)OP(=O)(O)O)O2)c(=O)n1` [DEOXYCYTIDINE TRIPHOSPHATE], for which the Ratio in [1] amounted to 1.07; in [2], 0.44; in test [4], 0.53; in [6] it was 1.06; in test [9], 0.58. Also, the pKd in test [3] was 5.94; in test [5], 5.60; in test [7], 5.60; in test [8] it was 5.52; in [10], 5.91.
For `Cc1cn([C@H]2C[C@H](N=[N+]=[N-])[C@@H](CO[P@](=O)(O)O[P@](=O)(O)OP(=O)(O)O)O2)c(=O)[nH]c1=O` [ZIDOVUDINE TRIPHOSPHATE], the pKd in test [3] was 5.70; in test [5], 5.54; in test [8] it was 5.46; in test [10], 5.94.
Consider `Cc1cn([C@H]2C[C@H](O)[C@@H](COP(=O)(O)OP(=O)(O)OP(=O)(O)O)O2)c(=O)[nH]c1=O` [DEOXYTHYMIDINE_TRIPHOSPHATE], for which the pKd in test [3] was 5.68; in test [5], 5.55; in test [7] it was 5.54; in test [8], 5.58; in test [10] it was 5.92.
Take `Cc1cn([C@H]2C[C@H](N=[N+]=[N-])[C@@H](COP(=O)(O)OP(=O)(O)OP(=O)(O)O)O2)c(=O)[nH]c1=O` [ZIDOVUDINE TRIPHOSPHATE]: the values for the fold change (FC) in [11], in [12] and in test [13] were 1.81, 1.76 and 1.14, respectively. The Ratio is 4.41 in test [1]; 1.3 in test [2]; 2.41 in test [4]; 4.26 in test [6]; 1.1 in test [9]. The molecule further showed a pKd in [7] of 5.42. The fold resistance in test [14] came out at 1.13.
Consider `Nc1ccn([C@@H]2CS[C@H](COP(=O)(O)OP(=O)(O)OP(=O)(O)O)O2)c(=O)n1` [LAMIVUDINE TRIPHOSPHATE], for which the fold change (FC) in test [11] amounted to 116; in test [12] it was 61.8; in test [13], 1.5. Besides, the Ratio was 0.06 in [1]; 0.0004 in test [2]; 0.00061 in [4]; 0.04 in [6]; 0.00028 in [9]. The pKd was 6.43 in [3]; 5.09 in test [5]; 4.75 in [7]; 5.01 in test [8]; 6.37 in [10]. In addition, in [14], the fold resistance was 48.8.

For the origin of these results see ChEMBL document CHEMBL1153554, “Mechanisms by which the G333D mutation in human immunodeficiency virus type 1 Reverse transcriptase facilitates dual resistance to zidovudine and lamivudine” (Antimicrob Agents Chemother, 2008).
